From paper PMC7271564 (Haematologica, 2019) come the findings set out here.

“Also recorded” adds a separate entry of the source.

The test system of assay [1] is T-cell malignancies (primary samples). In words: CellTiter-Glo viability assay. As to conditions: similar to healthy T cells. The assay is classed as cell-based, human. The method, boiled down:
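Primary BM aspirates from leukemia patients (Cohort III, n=281 total), with T-PLL samples tested as enriched CD8+ cells, were exposed to the drug panel. The endpoint was CellTiter-Glo luminescent viability. Luminescence was fitted to dose–response curves, from which a drug sensitivity score (DSS) was calculated. Comparison was against bead-enriched healthy BM CD3+ cells.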

Another assay deals with T-cell subsets (CD3+). Description: HTFC drug sensitivity assay, T-cell subsets. Format: cell-based, human. Put shortly:
(§1)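 Cohort I comprised 16 samples: 3 healthy PB, 3 AML and 10 MM. Samples were tested in 96-well plates against six compounds by no-wash high-throughput flow cytometry (iQue Screener PLUS). Two antibody panels defined up to ten subsets, including CD138+CD38± plasma cells and CD34+CD38± progenitors. Per-population cell counts gave dose–response curves, from which DSS and IC50 were derived. Results were shown as mean±SEM per disease group.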

The subject of a further assay is CD138+CD38- plasma cells. Description: HTFC drug sensitivity assay, plasma cell subset. The assay is classed as cell-based, human. To be noted: CD138+CD38- plasma cells compared to CD138+CD38+ or other cells, MM samples. Put shortly:
as §1

Another assay relates to CD19+/B cells. In words: High throughput no-wash flow cytometry. As to conditions: for sensitivity compared to other cell types, in words: B cells, three healthy PB samples, 71-drug screen. The assay is classed as cell-based, human. For orientation: Flow cytometry measures light scatter and fluorescence of single cells or particles in a stream.
The test system of a further assay is monocytes (CD14+). In words: HTFC drug sensitivity assay, monocytes. The assay is classed as cell-based, human. As to conditions: for response of monocytes, in words: mean of 16 samples (3 healthy, 3 AML, 10 MM), Cohort I. The method, boiled down:
(§2)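 Three healthy PB samples were screened ex vivo with 71 compounds at 5 concentrations in 384-well plates. The assay was a no-wash multiplexed flow cytometry run on an iQue Screener PLUS. Six subsets were gated by surface antigen: CD19+, CD56+, CD3+CD4+, CD3+CD8+, CD3+CD56+ and CD14+. Cell counts per subset gave dose–response curves, and DSS was derived from these.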

Another assay concerns CD56+/NK cells. In words: HTFC drug sensitivity assay, NK cells. Format: cell-based, human. As to conditions: for sensitivity compared to other cell types, in words: NK cells, three healthy PB samples, 71-drug screen. The method, boiled down: as §2
In assay [2] the test system is CD34+CD38+ cells (CPC/blast). In words: HTFC drug sensitivity assay, progenitor/blast cells. Format: cell-based. To be noted: Homo sapiens.
A further assay relates to CD34+CD38- cells (HSC). In words: HTFC drug sensitivity assay, hematopoietic stem cells. Format: cell-based, human. As to conditions: CD34+CD38- cells from healthy donors (BM, n=2).

With `COc1ncc(-c2ccc3nccc(-c4ccnnc4)c3c2)cc1NS(=O)(=O)c1ccc(F)cc1F` [omipalisib], the “response (DSS), in words” value in assay [1] is recorded as “no response”. In the assay on T-cell subsets (CD3+) (T-cell subsets, Cohort I samples), the “sensitivity, in words” value is listed as “insensitive”. Moreover, the “effect on CD3+ cell count, in words” value with T-cell subsets (CD3+) (at concentrations of 10 and 100 nM) is given as “increase”.

For the compound `CC(C)C[C@H](NC(=O)[C@H](Cc1ccccc1)NC(=O)c1cnccn1)B(O)O` [bortezomib], the “ex vivo response, in words” value in the assay on CD138+CD38- plasma cells was “resistant”.

For `C[C@@H]1C[C@H]2[C@@H]3CCC4=CC(=O)C=C[C@]4(C)[C@@]3(F)[C@@H](O)C[C@]2(C)[C@@]1(O)C(=O)CO` [dexamethasone], the “sensitivity compared to other cell types, in words” value with CD19+/B cells and with CD56+/NK cells was “higher sensitivity” throughout. Further, the “effect on cell count, in words” value in the assay on CD19+/B cells (CD19+ cells, Cohort I samples) is given as “depleted”; in the assay with CD56+/NK cells (CD56+ cells, Cohort I samples) it was “depleted”. In the assay on monocytes (CD14+) (Cohort I samples), the “effect on CD14+ cell count, in words” value is “dose-dependent increase”. For the same compound, in the assay on monocytes (CD14+), the “response of monocytes, in words” value is listed as “resistant”.

On to `CC1(C)CCC(CN2CCN(c3ccc(C(=O)NS(=O)(=O)c4ccc(NCC5CCOCC5)c([N+](=O)[O-])c4)c(Oc4cnc5[nH]ccc5c4)c3)CC2)=C(c2ccc(Cl)cc2)C1` [venetoclax], for which the “sensitivity compared to other cell types, in words” value in the assay with CD19+/B cells and with CD56+/NK cells was “higher sensitivity” throughout. Further, the “response of monocytes, in words” value with monocytes (CD14+) is recorded as “resistant”.

For `CC1(C)CCC(c2ccc(Cl)cc2)=C(CN2CCN(c3ccc(C(=O)NS(=O)(=O)c4ccc(N[C@H](CCN5CCOCC5)CSc5ccccc5)c(S(=O)(=O)C(F)(F)F)c4)cc3)CC2)C1` [navitoclax], the “response of monocytes, in words” value with monocytes (CD14+) is listed as “resistant”.

As to `Cc1nc(Nc2ncc(C(=O)Nc3c(C)cccc3Cl)s2)cc(N2CCN(CCO)CC2)n1` [dasatinib], the “drug response profile (DSS clustering), in words” value in the assay with monocytes (CD14+) (monocytes, three healthy PB samples, 71-drug screen) is recorded as “selective sensitivity”.

A word on the IC50: it is the point on the concentration scale where inhibition reaches its midpoint. Turning to `CO[C@@H]1[C@H](N(C)C(=O)c2ccccc2)C[C@H]2O[C@]1(C)n1c3ccccc3c3c4c(c5c6ccccc6n2c5c31)C(=O)NC4` [midostaurin], the IC50 in assay [2] worked out at 16 nM. For the same compound, the “sensitivity compared to other cell types, in words” value with CD19+/B cells and in the assay on CD56+/NK cells was “higher sensitivity” each time. Moreover, the “sensitivity, in words” value in the assay with CD34+CD38- cells (HSC) is “insensitive; also recorded: no effect”.
